Laboratory results: PMC4470291 (Biochemistry, 2009)
One block for each molecule: values may come before it. Square brackets hold non-standard residues; d marks the D form. Peptide text beside a SMILES is read from it. * marks the point of attachment. AMC = Cc1cc(=O)oc2cc(N*)ccc12; Pip = O=C(O)[C@@H]1CCCCN1; Cbz = O=C(OCc1ccccc1)*; AEEA = NCCOCCOCC(=O)O

Tests used:
APCE [1] = target: T1, APCE (Homo sapiens, UniProt Q12884); assay: Kinetics of fluorogenic substrate cleavage by APCE; format: biochemical; settings: for kcat, APCE / Km: pH 7.5, 22 °C, 20 min; for Km: read-out: Km, APCE
T1 sequence (Q12884 24-760 limits assumed): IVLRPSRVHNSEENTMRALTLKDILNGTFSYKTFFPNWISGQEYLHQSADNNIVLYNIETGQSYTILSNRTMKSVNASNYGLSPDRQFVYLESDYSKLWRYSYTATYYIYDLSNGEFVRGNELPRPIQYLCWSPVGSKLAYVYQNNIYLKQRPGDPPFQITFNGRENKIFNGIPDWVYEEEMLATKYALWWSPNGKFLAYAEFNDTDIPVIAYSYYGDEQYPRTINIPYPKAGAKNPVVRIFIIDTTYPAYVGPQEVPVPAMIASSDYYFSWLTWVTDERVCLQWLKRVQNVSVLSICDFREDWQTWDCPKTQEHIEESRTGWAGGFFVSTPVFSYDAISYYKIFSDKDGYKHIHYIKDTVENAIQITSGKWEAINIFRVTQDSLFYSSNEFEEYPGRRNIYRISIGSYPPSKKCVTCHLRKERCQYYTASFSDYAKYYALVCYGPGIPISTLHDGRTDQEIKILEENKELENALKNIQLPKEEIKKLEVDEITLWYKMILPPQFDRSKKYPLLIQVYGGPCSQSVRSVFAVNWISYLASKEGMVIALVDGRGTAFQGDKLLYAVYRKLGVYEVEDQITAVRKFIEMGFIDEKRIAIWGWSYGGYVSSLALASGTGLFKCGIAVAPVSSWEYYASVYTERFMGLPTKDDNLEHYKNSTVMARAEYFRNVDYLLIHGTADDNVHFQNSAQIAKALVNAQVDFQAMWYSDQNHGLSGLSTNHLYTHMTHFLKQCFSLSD

DPPIV [2] = target: T2, DPPIV (Homo sapiens, UniProt P27487); assay: Kinetics of fluorogenic substrate cleavage by DPPIV; format: biochemical
T2 sequence (P27487 whole entry, species assumed): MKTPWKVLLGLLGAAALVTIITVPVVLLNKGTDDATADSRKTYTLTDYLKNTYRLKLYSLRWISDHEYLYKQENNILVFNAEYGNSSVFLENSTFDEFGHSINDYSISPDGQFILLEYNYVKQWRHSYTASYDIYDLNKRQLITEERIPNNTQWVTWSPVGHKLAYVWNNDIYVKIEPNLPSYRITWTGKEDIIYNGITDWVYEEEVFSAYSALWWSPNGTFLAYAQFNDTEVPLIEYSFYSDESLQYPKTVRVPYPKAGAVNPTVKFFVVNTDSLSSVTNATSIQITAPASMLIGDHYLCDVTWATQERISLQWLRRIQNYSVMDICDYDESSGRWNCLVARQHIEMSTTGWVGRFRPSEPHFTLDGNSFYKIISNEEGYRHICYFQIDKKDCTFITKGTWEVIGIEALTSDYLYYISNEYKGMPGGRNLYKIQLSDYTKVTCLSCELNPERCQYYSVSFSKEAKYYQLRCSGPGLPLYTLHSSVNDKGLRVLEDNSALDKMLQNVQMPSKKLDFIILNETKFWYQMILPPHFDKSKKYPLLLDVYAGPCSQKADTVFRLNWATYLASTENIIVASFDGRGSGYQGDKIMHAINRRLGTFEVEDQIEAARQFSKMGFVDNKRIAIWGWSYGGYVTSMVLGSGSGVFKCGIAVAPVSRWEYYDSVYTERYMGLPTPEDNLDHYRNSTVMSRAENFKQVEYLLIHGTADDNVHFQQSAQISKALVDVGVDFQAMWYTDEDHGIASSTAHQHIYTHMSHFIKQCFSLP

APCE [3] = target: T1, APCE; assay: Cleavage of inhibitor by APCE during incubation; format: biochemical; settings: for hydrolysis of inhibitor by APCE: lengthy incubations with APCE
APCE [4] = target: T1, APCE; assay: APCE inhibition, fluorogenic substrate Z-Gly-Pro-AMC; format: biochemical; settings: for inhibitory effect on APCE: result in words
Procedure, shortened: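 Human-plasma-purified APCE in 25 mM sodium phosphate, pH 7.5, with 1.0 mM EDTA and 4% methanol; 20 min at 22 °C. Z-Gly-Pro-AMC at five concentrations (10–500 μM range) crossed with four inhibitor concentrations around the expected Ki. Released AMC followed over time (ex 360/em 460 nm) against an AMC standard curve. Competitive mode set by Lineweaver–Burk; Ki from competitive-equation fit, best fit ± standard error.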

recombinant FAP = settings: cited from earlier work
FAP = settings: read-out: Ki for FAP; cited from earlier work
DPPIV [5] = target: T2, DPPIV; settings: read-out: Ki for DPPIV; cited from earlier work
[6] = system: CSCC[C@H](N)C(=O)N[C@@H](CCC(=O)O)C(=O)N1CCC[C@H]1C(=O)N[C@@H](CC(C)C)C(=O)NCC(=O)N[C@@H](CCCNC(=N)N)C(=O)N[C@@H](CCC(N)=O)C(=O)N[C@@H](CC(C)C)C(=O)N[C@H](C(=O)N[C@@H](CO)C(=O)NCC(=O)N1CCC[C@H]1C(=O)Nc1ccc2c(C)cc(=O)oc2c1)[C@@H](C)O; assay: Kinetics of fluorogenic substrate cleavage by APCE; format: biochemical, human; settings: other: pH 7.5, 22 °C, 20 min
[7] = system: CSCC[C@H](N)C(=O)N[C@@H](CCC(=O)O)C(=O)N1CCC[C@H]1C(=O)N[C@@H](CC(C)C)C(=O)NCC(=O)N[C@@H](Cc1c[nH]c2ccccc12)C(=O)N[C@@H](CCC(N)=O)C(=O)N[C@@H](CC(C)C)C(=O)N[C@H](C(=O)N[C@@H](CO)C(=O)NCC(=O)N1CCC[C@H]1C(=O)Nc1ccc2c(C)cc(=O)oc2c1)[C@@H](C)O; assay: Kinetics of fluorogenic substrate cleavage by APCE; format: biochemical, human; settings: other: pH 7.5, 22 °C, 20 min

Molecule: Cc1cc(=O)oc2cc(NC(=O)[C@@H]3CCCN3C(=O)CN)ccc12 [GP-AMC, Gly-Pro-7-amido-4-methylcoumarin] (H-Gly-Pro-{AMC})
kcat, APCE (APCE [1]): 29.1 ± 1.1 min⁻¹ | Km (APCE [1]): 455 ± 42 µM | kcat/Km of APCE lower than the other three substrates (APCE [1]; vs MEPLGRQLTSGP-AMC, MEPLGWQLTSGP-AMC, Z-GP-AMC): 6–51 fold | kcat/Km of DPPIV higher than that of APCE (DPPIV [2]): ~30 fold | kcat, DPPIV (DPPIV [2]; pH 7.5, 22 °C, 20 min): 119.1 ± 6.1 min⁻¹ | Km (DPPIV [2]; read-out: Km, DPPIV, pH 7.5, 22 °C, 20 min): 63 ± 6 µM

Molecule: CC(=O)NCC(=O)N1CCCC1C#N (stereo not drawn) [acetyl-Gly-Pro-nitrile]
Ki (FAP): 6.8 µM | Ki (DPPIV [5]): 61 µM

Molecule: APCE (Homo sapiens)
Km [6]: 0.021 ± 0.002 mM | kcat [6]: 1.17 ± 0.0383 s⁻¹ | kcat/Km [6]: 55000 M⁻¹ s⁻¹ | Km [7]: 0.070 ± 0.006 mM | kcat [7]: 0.922 ± 0.025 s⁻¹ | kcat/Km [7]: 13200 M⁻¹ s⁻¹

Molecule: FR-peg-G-pipecolinic acid
inhibitory effect on APCE (APCE [4]): neither of which appeared to have any inhibitory effect

Molecule: NQEQV
inhibitory effect on APCE (APCE [4]): neither of which appeared to have any inhibitory effect

Second part, led by results:

hydrolysis of inhibitor by APCE (APCE [3]): slowly hydrolyzed
Molecule: CC(C)C[C@H](NC(=O)[C@H](CCC(N)=O)NC(=O)[C@H](CCCNC(=N)N)NC(=O)[C@@H](N)Cc1ccccc1)C(=O)N[C@H](C(=O)N[C@@H](CO)C(=O)NCC(=O)N1CCCC[C@H]1C(=O)N[C@@H](CC(N)=O)C(=O)N[C@@H](CCC(N)=O)C(=O)N[C@@H](CCC(=O)O)C(=O)N[C@@H](CCC(N)=O)C(=O)N[C@H](C(=O)O)C(C)C)[C@@H](C)O [Inhibitor 1, FRQLTSG-pipecolinyl-NQEQV] (H-FRQLTSG[Pip]NQEQV-OH; N-terminus assumed)

fraction of inhibitor cleaved by APCE (APCE [3]; 1 h incubation, LC/MS): ~6% | hydrolysis of inhibitor by APCE (APCE [3]): slowly hydrolyzed
Molecule: CC(C)[C@H](NC(=O)[C@H](CCC(N)=O)NC(=O)[C@H](CCC(=O)O)NC(=O)[C@H](CCC(N)=O)NC(=O)[C@H](CC(N)=O)NC(=O)[C@@H]1CCCCN1C(=O)CNC(=O)COCCOCCNC(=O)[C@H](CCCNC(=N)N)NC(=O)[C@@H](N)Cc1ccccc1)C(=O)O [Inhibitor 2, FR-peg-G-pipecolinyl-NQEQV] (H-FR[AEEA]G[Pip]NQEQV-OH; N-terminus assumed)

change of Ki relative to inhibitor 2 (P7 Arg replaced with Gly) (APCE [4]; printed as Ki reduced): ~4 fold
Molecule: CC(C)[C@H](NC(=O)[C@H](CCC(N)=O)NC(=O)[C@H](CCC(=O)O)NC(=O)[C@H](CCC(N)=O)NC(=O)[C@H](CC(N)=O)NC(=O)[C@@H]1CCCCN1C(=O)CNC(=O)COCCOCCNC(=O)CNC(=O)[C@@H](N)Cc1ccccc1)C(=O)O [Inhibitor 3, FG-peg-G-pipecolinyl-NQEQV] (H-FG[AEEA]G[Pip]NQEQV-OH; N-terminus assumed)

inhibitory effect on APCE (APCE [4]): lacked inhibitory properties
Molecule: N=C(N)NCCC[C@H](NC(=O)[C@@H](N)Cc1ccccc1)C(=O)NCCOCCOCC(=O)NCC(=O)N1CCCC[C@H]1C(N)=O [Inhibitor 11, FR-peg-G-pipecolinamide] (H-FR[AEEA]G[Pip]-NH2; N-terminus assumed)

kcat, APCE (APCE [1]): 36.4 ± 1.2 min⁻¹ | Km (APCE [1]): 90 ± 9 µM
Molecule: Cc1cc(=O)oc2cc(NC(=O)[C@@H]3CCCN3C(=O)CNC(=O)OCc3ccccc3)ccc12 [Z-GP-AMC, benzyloxycarbonyl- (Z-) Gly-Pro-AMC] (Cbz-Gly-Pro-{AMC})
increase in catalytic efficiency of recombinant FAP as opposed to Gly-Pro-AMC (recombinant FAP): ~18 fold
